The source made the active and inactive calls. The calls are words filed in the database; no cut-off is given here.
What was measured:
Phaseolus vulgaris [1] = test: Herbicidal activity against Phaseolus vulgaris assessed as inhibition of mitochondrial oxygen uptake; assay type: functional, organism-based; conditions: read-out: I50
Artemia salina [2] = test: Toxicity in Artemia salina (brine shrimp) larvae assessed as mortality; assay type: organism-based; conditions: in vivo
Outline: (§1)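 Brine shrimp lethality test on *Artemia salina* larvae, run across several concentrations up to a top level of 1000 µM. Mortality was scored at each concentration, and LC50 values in µM were derived from the concentration–mortality data.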

Phaseolus vulgaris [3] = test: Herbicidal activity against Phaseolus vulgaris assessed as inhibition of seed respiration during germination; assay type: functional, organism-based; conditions: read-out: I50
Lactuca sativa [4] = test: Herbicidal activity against Lactuca sativa var.Roman (lettuce) assessed as inhibition of seed germination after 48 hr; assay type: functional, organism-based; conditions: read-out: I50
Artemia salina [5] = test: Toxicity in Artemia salina (brine shrimp) larvae assessed as mortality at 100 uM; assay type: organism-based; conditions: in vivo; outline: as §1
Artemia salina [6] = test: Toxicity in Artemia salina (brine shrimp) larvae assessed as mortality at 20 uM; assay type: organism-based; conditions: in vivo; outline: as §1
Trifolium pratense [7] = test: Herbicidal activity against Trifolium pratense var. Kenland (red clover) assessed as inhibition of seed respiration during germination after 72 hr by polarographic analysis; assay type: functional, organism-based
Outline: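 Red clover seeds were exposed to the bismuthines during germination, with respiration followed over the imbibition time. Values were taken at 72 h as the concentration giving 50% inhibition of seed respiration, using means of three experiments.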

Trifolium pratense [8] = test: Herbicidal activity against Trifolium pratense var. Kenland (red clover) assessed as inhibition of seed germination after 48 hr; assay type: functional, organism-based; conditions: read-out: I50
Artemia salina [9] = test: Toxicity in Artemia salina (brine shrimp) larvae assessed as mortality at 200 uM; assay type: organism-based; conditions: in vivo; outline: as §1
Lolium multiflorum [10] = test: Herbicidal activity against Lolium multiflorum var. Gulf (Italian ryegrass) assessed as inhibition of seed germination after 48 hr; assay type: functional, organism-based; conditions: read-out: I50
Artemia salina [11] = test: Toxicity in Artemia salina (brine shrimp) larvae assessed as mortality at 500 to 1000 uM; assay type: organism-based; conditions: in vivo; outline: as §1
Lolium multiflorum [12] = test: Herbicidal activity against Lolium multiflorum var. Gulf (Italian ryegrass) seedlings assessed as shoot length rate at 3 uM after 48 hr relative to control; assay type: functional, organism-based
Outline: (§2)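 Italian ryegrass seedlings grown with 0, 0.5, 1, 3, 5, 7.5 or 10 µM of each bismuthine. Shoot and root lengths were measured at 48 h and expressed as a percentage of the average untreated control length.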

Lactuca sativa [13] = test: Herbicidal activity against Lactuca sativa var.Roman (lettuce) seedlings assessed as root length at 75 uM after 120 hr (reference value: 18 to 19 mm); assay type: functional, organism-based
Lolium multiflorum [14] = test: Herbicidal activity against Lolium multiflorum var. Gulf (Italian ryegrass) seedlings assessed as shoot length rate at 10 uM after 48 hr relative to control; assay type: functional, organism-based; outline: as §2
Lactuca sativa [15] = test: Herbicidal activity against Lactuca sativa var.Roman (lettuce) assessed as inhibition of seed germination at > 36.6 uM after 48 hr; assay type: functional, organism-based
Lolium multiflorum [16] = test: Herbicidal activity against Lolium multiflorum var. Gulf (Italian ryegrass) seedlings assessed as root length rate at 5 uM after 48 hr relative to control; assay type: functional, organism-based; outline: as §2
Lolium multiflorum [17] = test: Herbicidal activity against Lolium multiflorum var. Gulf (Italian ryegrass) seedlings assessed as shoot length rate at 5 uM after 48 hr relative to control; assay type: functional, organism-based; outline: as §2
Lactuca sativa [18] = test: Herbicidal activity against Lactuca sativa var.Roman (lettuce) seedlings assessed as shoot length at 75 uM after 120 hr (reference value: 27 to 31 mm); assay type: functional, organism-based
Lolium multiflorum [19] = test: Herbicidal activity against Lolium multiflorum var. Gulf (Italian ryegrass) seedlings assessed as root length rate at 3 uM after 48 hr relative to control; assay type: functional, organism-based; outline: as §2
Lactuca sativa [20] = test: Herbicidal activity against Lactuca sativa var.Roman (lettuce) seedlings assessed as root length at 25 uM after 120 hr (reference value: 18 to 19 mm); assay type: functional, organism-based
Lolium multiflorum [21] = test: Herbicidal activity against Lolium multiflorum var. Gulf (Italian ryegrass) seedlings assessed as root length rate at 1 uM after 48 hr relative to control; assay type: functional, organism-based; outline: as §2
Lolium multiflorum [22] = test: Herbicidal activity against Lolium multiflorum var. Gulf (Italian ryegrass) seedlings assessed as shoot length rate at 1 uM after 48 hr relative to control; assay type: functional, organism-based; outline: as §2
Lactuca sativa [23] = test: Herbicidal activity against Lactuca sativa var.Roman (lettuce) seedlings assessed as seed germination rate at 0.5 uM after 48 hr relative to control; assay type: functional, organism-based
Lolium multiflorum [24] = test: Herbicidal activity against Lolium multiflorum var. Gulf (Italian ryegrass) seedlings assessed as shoot length rate at 0.5 uM after 48 hr relative to control; assay type: functional, organism-based; outline: as §2
Lactuca sativa [25] = test: Herbicidal activity against Lactuca sativa var.Roman (lettuce) seedlings assessed as seed germination rate at 5 uM after 48 hr relative to control; assay type: functional, organism-based
Lactuca sativa [26] = test: Herbicidal activity against Lactuca sativa var.Roman (lettuce) seedlings assessed as shoot length at 10 uM after 120 hr (reference value: 27 to 31 mm); assay type: functional, organism-based
Physalis ixocarpa = test: Herbicidal activity against Physalis ixocarpa assessed as inhibition of seed respiration during germination after 72 hr by polarographic analysis; assay type: functional, organism-based
Lactuca sativa [27] = test: Herbicidal activity against Lactuca sativa var.Roman (lettuce) seedlings assessed as shoot length at 5 uM after 120 hr (reference value: 27 to 31 mm); assay type: functional, organism-based
[28] = test system: Radical scavenging activity; test: Antioxidant activity assessed as DPPH free radical scavenging activity at 5 to 100 uM after 30 min by spectrophotometric analysis; assay type: functional
Outline: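 DPPH reduction by the compounds was read spectrophotometrically at 517 nm after 30 min. 100% DMSO served as the blank and quercetin as the reference scavenger.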

Lactuca sativa [29] = test: Herbicidal activity against Lactuca sativa var.Roman (lettuce) seedlings assessed as root length at 50 uM after 120 hr (reference value: 18 to 19 mm); assay type: functional, organism-based
[30] = test system: Radical scavenging activity; test: Antioxidant activity assessed as DPPH free radical scavenging activity at 5 to 100 uM after 30 min by TLC autographic assay; assay type: functional
Lolium multiflorum [31] = test: Herbicidal activity against Lolium multiflorum var. Gulf (Italian ryegrass) seedlings assessed as shoot length rate at 7.5 uM after 48 hr relative to control; assay type: functional, organism-based; outline: as §2
Lactuca sativa [32] = test: Herbicidal activity against Lactuca sativa var.Roman (lettuce) assessed as inhibition of seed germination at > 48.8 uM after 48 hr; assay type: functional, organism-based
Lolium multiflorum [33] = test: Herbicidal activity against Lolium multiflorum var. Gulf (Italian ryegrass) seedlings assessed as root length rate at 7.5 uM after 48 hr relative to control; assay type: functional, organism-based; outline: as §2
Lactuca sativa [34] = test: Herbicidal activity against Lactuca sativa var.Roman (lettuce) seedlings assessed as seed germination rate at 7.5 uM after 48 hr relative to control; assay type: functional, organism-based
Lolium multiflorum [35] = test: Herbicidal activity against Lolium multiflorum var. Gulf (Italian ryegrass) assessed as inhibition of seed respiration during germination after 72 hr by polarographic analysis; assay type: functional, organism-based
Lactuca sativa [36] = test: Herbicidal activity against Lactuca sativa var.Roman (lettuce) seedlings assessed as seed germination rate at 1 uM after 48 hr relative to control; assay type: functional, organism-based
Lolium multiflorum [37] = test: Herbicidal activity against Lolium multiflorum var. Gulf (Italian ryegrass) seedlings assessed as root length rate at 0.5 uM after 48 hr relative to control; assay type: functional, organism-based; outline: as §2
Lactuca sativa [38] = test: Herbicidal activity against Lactuca sativa var.Roman (lettuce) seedlings assessed as seed germination rate at 10 uM after 48 hr relative to control; assay type: functional, organism-based
Lactuca sativa [39] = test: Herbicidal activity against Lactuca sativa var.Roman (lettuce) seedlings assessed as root length at 10 uM after 120 hr (reference value: 18 to 19 mm); assay type: functional, organism-based
Trifolium pratense [40] = test: Herbicidal activity against Trifolium pratense var. Kenland (red clover) assessed as inhibition of seed germination at > 18.3 uM after 48 hr; assay type: functional, organism-based
Lactuca sativa [41] = test: Herbicidal activity against Lactuca sativa var.Roman (lettuce) seedlings assessed as root length at 5 uM after 120 hr (reference value: 18 to 19 mm); assay type: functional, organism-based
Lactuca sativa [42] = test: Herbicidal activity against Lactuca sativa var.Roman (lettuce) seedlings assessed as seed germination rate at 3 uM after 48 hr relative to control; assay type: functional, organism-based
Lolium multiflorum [43] = test: Herbicidal activity against Lolium multiflorum var. Gulf (Italian ryegrass) seedlings assessed as root length rate at 10 uM after 48 hr relative to control; assay type: functional, organism-based; outline: as §2

Substance: TRIS(2-FURYL)BISMUTH [listing 1 of 2 here]
- IC50 (Phaseolus vulgaris [1]): 10 µM
- LC50 (Artemia salina [2]): 99 µM
- IC50 (Phaseolus vulgaris [3]): 1.1 µM
- IC50 (Lactuca sativa [4]): 16.1 µM
- mortality (Artemia salina [5]): 50.9%
- mortality (Artemia salina [6]): 12.28%
- IC50 (Trifolium pratense [7]; read-out: I50): 6.3 µM
- IC50 (Trifolium pratense [8]): 4.6 µM
- mortality (Artemia salina [9]): 68.96%
- IC50 (Lolium multiflorum [10]): 20 µM
- mortality (Artemia salina [11]): 100%

Substance: TRIS(2-FURYL)BISMUTH [listing 2 of 2 here]
- Activity (Lolium multiflorum [12]): 79%
- Activity (Lactuca sativa [13]): 0 mm
- Activity (Lolium multiflorum [14]): 24%
- inhibition (Lactuca sativa [15]): Active
- Activity (Lolium multiflorum [16]): 66%
- Activity (Lolium multiflorum [17]): 55%
- Activity (Lactuca sativa [18]): 0 mm
- Activity (Lolium multiflorum [19]): 86%
- Activity (Lactuca sativa [20]): 0 mm
- Activity (Lolium multiflorum [21]): 70%
- Activity (Lolium multiflorum [22]): 75%
- Activity (Lactuca sativa [23]): 95%
- inhibition (Trifolium pratense [7]): Dose-dependent effect
- Activity (Lolium multiflorum [24]): 82%
- Activity (Lactuca sativa [25]): 70%
- Activity (Lactuca sativa [26]): 11 mm
- inhibition (Physalis ixocarpa): Active
- Activity (Lactuca sativa [27]): 24 mm
- Activity [28]: Active
- Activity (Lactuca sativa [29]): 0 mm
- Activity [30]: Active
- Activity (Lolium multiflorum [31]): 53%
- inhibition (Lactuca sativa [32]): 100%
- Activity (Lolium multiflorum [33]): 44%
- Activity (Lactuca sativa [34]): 35%
- inhibition (Lolium multiflorum [35]): inactive
- Activity (Lactuca sativa [36]): 95%
- Activity (Lolium multiflorum [37]): 78%
- Activity (Lactuca sativa [38]): 35%
- Activity (Lactuca sativa [39]): 7 mm
- inhibition (Trifolium pratense [40]): 100%
- Activity (Lactuca sativa [41]): 32 mm
- Activity (Lactuca sativa [42]): 80%
- Activity (Lolium multiflorum [43]): 30%
